# From ChEMBL document CHEMBL1165908, “Novel benzimidazole-pyrimidine conjugates as potent antitumor agents” (Eur J Med Chem, 2010)
# pIC50: −log10 of the molar value. Structures can show the parent of a compound that is named as a salt.
# Legend:
# [1] = system: KB; test: Cytotoxicity against human KB cells after 3 days by MTT assay; assay type: functional, cell-based; details: 72 h
# How it was run: (§1)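 Cells grown in RPMI 1640 with 10% fetal calf serum, plated at 2 × 10^4 cells, held 12 h at 37 °C in 5% CO2, then exposed to test sample for 3 days at 37 °C. MTT added for 4 h, formazan dissolved in DMSO, absorbance read at 570 nm. IC50 taken as 50% growth inhibition relative to untreated control; each experiment run at least 3 times.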
# [2] = system: U-937; test: Cytotoxicity against human U937 cells after 3 days by MTT assay; assay type: functional, cell-based; details: U-937, 72 h; how it was run: as §1
# [3] = system: SK-MEL-28; test: Cytotoxicity against human SK-MEL-28 cells after 3 days by MTT assay; assay type: functional, cell-based; details: SK-MEL-28, 72 h; how it was run: as §1
# [4] = system: NB1; test: Cytotoxicity against human NB-1 cells after 3 days by MTT assay; assay type: functional, cell-based; details: NB1, 72 h; how it was run: as §1
# [5] = system: NCI-H460; test: Cytotoxicity against human NCI-H460 cells after 3 days by MTT assay; assay type: functional, cell-based; details: NCI-H460, 72 h; how it was run: as §1
# [6] = system: HL-60; test: Cytotoxicity against human HL60 cells after 3 days by MTT assay; assay type: functional, cell-based; details: HL-60, 72 h
# [7] = Cytotoxicity against human RKOp27 cells after 3 days by MTT assay; assay type: functional, cell-based; details: RKOp27, 72 h; how it was run: as §1
# [8] = system: SK-OV-3; test: Cytotoxicity against human SKOV3 cells after 3 days by MTT assay; assay type: functional, cell-based; details: SK-OV-3, 72 h; how it was run: as §1
# [9] = Toxicity in ip dosed mouse assessed as mortality after 24 hrs; assay type: organism-based; details: in vivo
# How it was run: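 Lorke two-phase design in mice, single intraperitoneal dose per group. Phase 1: three groups of three animals, each group one dose, observed 24 h for mortality and general behaviour. Phase 2: 3–4 groups of one mouse, doses chosen from phase 1 findings, observed 24 h. LD50 taken as geometric mean of lowest lethal dose and highest non-lethal dose; reported in mg/kg.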
# [10] = system: K562; test: Cytotoxicity against human K562 cells after 3 days by MTT assay; assay type: functional, cell-based; details: K562, 72 h; how it was run: as §1
# [11] = system: SF-268; test: Cytotoxicity against human SF268 cells after 3 days by MTT assay; assay type: functional, cell-based; details: SF-268, 72 h; how it was run: as §1
# [12] = system: GOTO; test: Cytotoxicity against human GOTO cells after 3 days by MTT assay; assay type: functional, cell-based; details: 72 h; how it was run: as §1
# [13] = system: G-361; test: Cytotoxicity against human G361 cells after 3 days by MTT assay; assay type: functional, cell-based; details: G-361, 72 h; how it was run: as §1
Structure (SMILES),pIC50 [1],pIC50 [2],pIC50 [3],pIC50 [4],pIC50 [5],pIC50 [6],pIC50 [7],pIC50 [8],LD50 at 24 h [9],pIC50 [10],pIC50 [11],pIC50 [12],pIC50 [13]
N#Cc1c(NC(N)=O)nc(SCc2nc3ccccc3[nH]2)nc1-c1ccccc1,8.02,8.47,8.32,8.13,7.83,8.54,8.60,8.17,347 mg/kg,8.34,8.47,7.95,8.59
CNc1nc(SCc2nc3ccccc3[nH]2)nc(-c2ccccc2)c1C#N,8.57,7.72,8.54,8.35,8.49,8.18,8.43,8.52,302 mg/kg,7.88,8.49,8.48,7.90
N#Cc1c(NNC(N)=S)nc(SCc2nc3ccccc3[nH]2)nc1-c1ccccc1,8.52,8.52,8.49,8.24,8.47,8.34,8.49,8.52,345 mg/kg,8.05,8.47,8.59,8.40
N#Cc1c(Nc2nccs2)nc(SCc2nc3ccccc3[nH]2)nc1-c1ccccc1,7.83,8.42,8.05,8.49,8.47,7.92,8.49,8.24,349 mg/kg,7.83,8.59,8.29,7.92
N#Cc1c(Nc2ccccn2)nc(SCc2nc3ccccc3[nH]2)nc1-c1ccccc1,8.13,8.59,8.05,8.41,8.55,7.70,8.42,8.24,367 mg/kg,8.15,8.17,8.60,8.05
CN1CCN(c2nc(SCc3nc4ccccc4[nH]3)nc(-c3ccccc3)c2C#N)CC1,8.57,8.17,7.70,8.62,8.55,8.55,8.27,5.80,384 mg/kg,8.62,8.16,8.47,7.83
N#Cc1c(Cl)nc(SCc2nc3ccccc3[nH]2)nc1-c1ccccc1,8.43,8.35,8.48,8.54,8.48,8.35,8.36,8.47,313 mg/kg,7.95,8.49,8.06,7.90
N#Cc1c(-c2ccccc2)nc(SCc2nc3ccccc3[nH]2)nc1N1CCNCC1,8.54,8.24,8.59,8.17,8.13,8.40,8.24,8.58,300 mg/kg,8.36,4.70,8.43,8.60
N#Cc1c(NC(N)=S)nc(SCc2nc3ccccc3[nH]2)nc1-c1ccccc1,8.49,7.70,8.32,7.92,8.47,8.24,8.58,8.11,327 mg/kg,7.92,8.47,8.32,8.24
N#Cc1c(O)nc(SCc2nc3ccccc3[nH]2)nc1-c1ccccc1,8.21,8.48,8.11,8.18,8.60,8.59,8.22,8.59,345 mg/kg,8.33,8.49,8.11,8.46
CCNc1nc(SCc2nc3ccccc3[nH]2)nc(-c2ccccc2)c1C#N,8.13,8.58,8.28,8.58,8.54,8.40,8.13,8.13,325 mg/kg,8.36,8.13,8.40,8.36
N#Cc1c(Nc2ccncc2)nc(SCc2nc3ccccc3[nH]2)nc1-c1ccccc1,8.49,8.13,8.35,8.17,8.56,8.56,8.24,8.35,316 mg/kg,8.00,8.62,8.59,8.59
N#Cc1c(NN)nc(SCc2nc3ccccc3[nH]2)nc1-c1ccccc1,8.59,8.41,8.52,8.27,8.59,7.92,8.59,8.57,344 mg/kg,7.83,8.56,8.57,7.83
N#Cc1c(-c2ccccc2)nc(SCc2nc3ccccc3[nH]2)nc1N1CCN(C(=O)c2ccccc2)CC1,8.52,8.57,8.05,8.13,8.49,8.17,8.59,8.40,327 mg/kg,8.47,8.55,8.06,8.62
ClCc1nc2ccccc2[nH]1,,,,,,,,,253 mg/kg,,,,
CCCCCOC(=O)Nc1nc(=O)n([C@@H]2O[C@H](C)[C@@H](O)[C@H]2O)cc1F [CAPECITABINE],,,,,,,5.36,,,,,,
Nc1ccn([C@@H]2O[C@H](CO)[C@@H](O)[C@@H]2O)c(=O)n1 [CYTARABINE],,,,,,,,,,,5.11,,
COc1cccc2c1C(=O)c1c(O)c3c(c(O)c1C2=O)C[C@@](O)(C(=O)CO)C[C@@H]3O[C@H]1C[C@H](N)[C@H](O)[C@H](C)O1 [DOXORUBICIN],,,,,,,,5.38,,8.21,,,
O=c1[nH]cc(F)c(=O)[nH]1 [FLUOROURACIL],5.35,,,,,,,,,,,,
Nc1ccn([C@@H]2O[C@H](CO)[C@@H](O)C2(F)F)c(=O)n1 [GEMCITABINE HYDROCHLORIDE],,,,,5.67,,,,,,,,
